According to ChEMBL document CHEMBL2177096, “Sulfonyl fluoride inhibitors of fatty acid amide hydrolase” (J Med Chem, 2012):

What was measured:
[1] = Inhibition of rat FAAH deltaTM mutant expressed in Escherichia coli using AAMCA as substrate after 15 mins by medium throughput fluorescent assay
Cannabinoid receptor 2 = Cannabinoid receptor 2 (Mus musculus, UniProt P47936); assay: Displacement of [3H]CP-55,940 from mouse CB2 receptor expressed in HEK293 cells; assay type: cell-based
Method in brief: (§1)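 Membranes from rat brain (CB1) or from HEK293 cells overexpressing mouse CB2 were used, with [3H]CP-55,940 as radioligand. Data fitted by nonlinear regression. Ki values come from three independent experiments run in duplicate and are given as the mean of the three.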

Cannabinoid receptor 1 = Cannabinoid receptor 1 (Rattus norvegicus, UniProt P20272); assay: Displacement of [3H]CP-55,940 from CB1 receptor in rat brain homogenates; assay type: tissue-based; method in brief: as §1
Chain of Cannabinoid receptor 1 (P20272 whole entry): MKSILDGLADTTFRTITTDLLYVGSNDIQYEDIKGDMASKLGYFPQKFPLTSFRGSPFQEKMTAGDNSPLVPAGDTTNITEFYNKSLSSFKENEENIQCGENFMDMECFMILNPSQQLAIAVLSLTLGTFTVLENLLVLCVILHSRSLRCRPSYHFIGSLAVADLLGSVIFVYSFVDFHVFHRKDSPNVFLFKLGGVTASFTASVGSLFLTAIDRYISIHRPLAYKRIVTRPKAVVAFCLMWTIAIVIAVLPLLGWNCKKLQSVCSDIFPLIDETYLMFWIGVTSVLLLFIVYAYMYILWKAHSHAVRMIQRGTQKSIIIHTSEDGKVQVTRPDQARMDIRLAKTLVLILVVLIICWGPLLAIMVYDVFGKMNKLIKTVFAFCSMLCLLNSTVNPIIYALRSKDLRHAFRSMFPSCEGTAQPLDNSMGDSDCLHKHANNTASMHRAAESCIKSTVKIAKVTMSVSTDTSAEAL

[2] = Inhibition of human FAAH deltaTM mutant expressed in Escherichia coli using AAMCA as substrate after 15 mins by medium throughput fluorescent assay
Rattus norvegicus = species: Rattus norvegicus; assay: Irreversible inhibition of rat FAAH deltaTM mutant expressed in Escherichia coli assessed as recovery of enzyme activity using AAMCA as substrate at 40 times IC50 treated for 1 hr measured after 80 mins of rapid dilution by medium throughput fluorescent assay; design: scale not given: the % may be the effect or the level left
Monoglyceride lipase = target: T1, Monoglyceride lipase (Homo sapiens, UniProt Q99685); assay: Inhibition of recombinant human hexahistidine-tagged MGL expressed in Escherichia coli using AHMMCE as substrate after 15 mins by medium throughput fluorescent assay
T1 sequence (Q99685 whole entry): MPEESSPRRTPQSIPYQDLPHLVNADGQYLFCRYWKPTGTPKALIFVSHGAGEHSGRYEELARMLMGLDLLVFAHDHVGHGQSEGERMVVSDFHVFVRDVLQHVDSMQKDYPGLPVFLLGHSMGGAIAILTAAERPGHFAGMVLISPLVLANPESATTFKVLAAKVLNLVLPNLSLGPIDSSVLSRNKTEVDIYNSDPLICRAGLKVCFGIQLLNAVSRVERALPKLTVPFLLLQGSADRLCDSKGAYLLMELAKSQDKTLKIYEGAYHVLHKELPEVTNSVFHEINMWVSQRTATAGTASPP

Chain of Cannabinoid receptor 2 (P47936 whole entry): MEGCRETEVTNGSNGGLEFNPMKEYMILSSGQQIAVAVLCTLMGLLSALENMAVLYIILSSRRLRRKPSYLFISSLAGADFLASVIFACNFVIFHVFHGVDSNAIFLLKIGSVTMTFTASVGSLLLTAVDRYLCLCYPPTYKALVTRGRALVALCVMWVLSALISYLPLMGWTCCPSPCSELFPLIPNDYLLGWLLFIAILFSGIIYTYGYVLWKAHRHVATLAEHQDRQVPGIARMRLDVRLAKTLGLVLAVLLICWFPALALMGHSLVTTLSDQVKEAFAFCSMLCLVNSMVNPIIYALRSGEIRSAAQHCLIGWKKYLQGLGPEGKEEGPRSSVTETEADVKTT

Compound | IC50 [1] [µM] | Ki (Cannabinoid receptor 2) [µM] | Ki (Cannabinoid receptor 1) [µM] | other results
O=S(=O)(F)CCCCCCCc1ccccc1OCc1ccccc1 | 0.0043 |  |  | 
O=S(=O)(F)CCCCCCCc1ccccc1 | 0.037 |  |  | 
O=S(=O)(F)CCCCCCCCc1ccccc1 | 0.176 |  |  | 
O=S(=O)(F)CCCCCc1ccccc1 | 0.0504 |  |  | 
O=S(=O)(F)CCCCCCc1ccccc1 | 0.0377 |  |  | 
O=S(=O)(F)CCCCOc1ccc(OCc2ccccc2)cc1 | 0.0012 | 0.203 | 0.104 | 
O=S(=O)(F)CCCCc1ccccc1 | 0.0882 |  |  | 
O=S(=O)(F)CCCCCc1ccc(O)cc1 | 0.0028 | 0.577 | 0.192 | IC50 [2]: 0.0051 µM; Activity (Rattus norvegicus): 8%
O=S(=O)(F)CCCCCCCc1cccc(O)c1 | 0.0025 |  |  | 
O=S(=O)(F)CCCCCCCc1cccc(OCc2ccccc2)c1 |  | 0.099 | 0.335 | 
O=S(=O)(F)CCCc1ccccc1 | 0.205 |  |  | 
O=S(=O)(F)CCCCCCCc1ccc(O)cc1 |  | 0.698 | 0.163 | 
O=S(=O)(F)CCCCCc1ccc(OCc2ccccc2)cc1 | 0.0015 | 0.194 | 0.118 | 
O=S(=O)(F)CCCCCCCc1ccccc1O | 0.0012 |  |  | 
COS(=O)(=O)CCCCCCCc1ccc(OCc2ccccc2)cc1 | 0.269 |  |  | IC50 (Monoglyceride lipase): > 5 µM
